# Test results published in ChEMBL document CHEMBL3856208, “Lupane and 18α-oleanane derivatives substituted in the position 2, their cytotoxicity and influence on cancer cells” (Eur J Med Chem, 2016).
# Experiments:
# [1] = Cytotoxicity against human K562-TAX cells after 72 hrs by MTS assay; format: functional, cell-based
# Method in brief: (§1)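 Cells seeded at 25000–35000 cells/mL, compounds from DMSO dosed at time zero as four-fold dilutions. Exposure 72 h at 37 °C, 5% CO2, with MTS added for 1–4 h and OD read at 490 nm. Survival expressed as % of mean control OD, with IC50 from dose-response curves. Run as technical duplicates in at least three biological replicates.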
# [2] = Cytotoxicity against human A549 cells after 72 hrs by MTS assay; format: functional, cell-based; details: A549, 72 h; method in brief: as §1
# [3] = Cytotoxicity against p53 deficient human HCT116 cells after 72 hrs by MTS assay; format: functional, cell-based; details: HCT-116, 72 h; method in brief: as §1
# [4] = Therapeutic index, ratio of IC50 for human BJ cells to IC50 for human CCRF-CEM cells; format: cell-based; details: BJ cells versus CCRF-CEM cells, read-out: Ratio IC50
# [5] = Cell cycle arrest in human CCRF-CEM cells assessed as accumulation at G2/M phase at 4.6 uM after 24 hrs by propidium iodide staining-based flow cytometric method (reference value: 13.28%); format: functional
# [6] = Cytotoxicity against human CCRF-CEM cells after 72 hrs by MTS assay; format: functional, cell-based; method in brief: as §1
# [7] = tested on: CCRF-CEM; test: Mitotic arrest in human CCRF-CEM cells assessed as phosphorylation of histone-3 at Ser10 at 4.6 uM after 24 hrs by flow cytometric method (reference value: 1.66%); format: functional
# [8] = Cytotoxicity against human MRC5 cells after 72 hrs by MTS assay; format: toxicity, cell-based; method in brief: as §1
# [9] = tested on: CCRF-CEM; test: Inhibition of RNA synthesis in human CCRF-CEM cells assessed as decrease in BrU incorporation by measuring synthesized RNA levels at 23 uM after 24 hrs by propidium iodide staining-based flow cytometric method (reference value: 43.37%); format: functional; parameters: scale not given: the % may be the effect or the level left
# [10] = Cell cycle arrest in human CCRF-CEM cells assessed as accumulation at sub G1 phase at 4.6 uM after 24 hrs by propidium iodide staining-based flow cytometric method (reference value: 1.8%); format: functional
# [11] = Cell cycle arrest in human CCRF-CEM cells assessed as accumulation at G0/G1 phase at 23 uM after 24 hrs by propidium iodide staining-based flow cytometric method (reference value: 36.41%); format: functional
# [12] = tested on: CCRF-CEM; test: Mitotic arrest in human CCRF-CEM cells assessed as phosphorylation of histone-3 at Ser10 at 23 uM after 24 hrs by flow cytometric method (reference value: 1.66%)
# [13] = Cell cycle arrest in human CCRF-CEM cells assessed as accumulation at G2/M phase at 23 uM after 24 hrs by propidium iodide staining-based flow cytometric method (reference value: 13.28%); format: functional
# [14] = Cell cycle arrest in human CCRF-CEM cells assessed as accumulation at sub G1 phase at 23 uM after 24 hrs by propidium iodide staining-based flow cytometric method (reference value: 1.8%); format: functional
# [15] = Cytotoxicity against human K562 cells after 72 hrs by MTS assay; format: functional, cell-based; details: K562, 72 h; method in brief: as §1
# [16] = Cytotoxicity against human HCT116 cells after 72 hrs by MTS assay; format: functional, cell-based; details: HCT-116, 72 h; method in brief: as §1
# [17] = Cell cycle arrest in human CCRF-CEM cells assessed as accumulation at G0/G1 phase at 4.6 uM after 24 hrs by propidium iodide staining-based flow cytometric method (reference value: 36.41%); format: functional
# [18] = tested on: CCRF-CEM; test: Inhibition of RNA synthesis in human CCRF-CEM cells assessed as decrease in BrU incorporation by measuring synthesized RNA levels at 4.6 uM after 24 hrs by propidium iodide staining-based flow cytometric method (reference value: 43.37%); format: functional; parameters: scale not given: the % may be the effect or the level left
# [19] = Cytotoxicity against human U2OS cells after 72 hrs by MTS assay; format: functional, cell-based; method in brief: as §1
# [20] = Therapeutic index, ratio of IC50 for human MRC5 cells to IC50 for human CCRF-CEM cells; format: cell-based; details: MRC5 cells versus CCRF-CEM cells, read-out: Ratio IC50
# [21] = Cell cycle arrest in human CCRF-CEM cells assessed as accumulation at S phase at 23 uM after 24 hrs by propidium iodide staining-based flow cytometric method (reference value: 50.33%); format: functional
# [22] = Cytotoxicity against human BJ cells after 72 hrs by MTS assay; format: toxicity, cell-based; method in brief: as §1
# [23] = tested on: CCRF-CEM; test: Inhibition of DNA synthesis in human CCRF-CEM cells assessed as decrease in BrdU incorporation by measuring synthesized DNA levels at 4.6 uM after 24 hrs by propidium iodide staining-based flow cytometric method (reference value: 56.37%); format: functional; parameters: scale not given: the % may be the effect or the level left
# Method in brief: (§2)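 CCRF-CEM cells were cultured and treated as for cell cycle analysis, then pulse-labeled with 10 µM BrDU for 30 min before harvest. Cells were ethanol-fixed, DNA-denatured in 2 M HCl for 30 min at room temperature, and neutralized with 0.1 M borax. Staining used anti-BrDU, then anti-mouse-FITC, then PI (0.1 mg/mL) with RNase A (0.5 mg/mL) for 1 h. Read-out was 488 nm flow cytometry.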
# [24] = Cytotoxicity against human CEM/DNR cells after 72 hrs by MTS assay; format: functional, cell-based; method in brief: as §1
# [25] = tested on: CCRF-CEM; test: Inhibition of DNA synthesis in human CCRF-CEM cells assessed as decrease in BrdU incorporation by measuring synthesized DNA levels at 23 uM after 24 hrs by propidium iodide staining-based flow cytometric method (reference value: 56.37%); format: functional; parameters: scale not given: the % may be the effect or the level left; method in brief: as §2
# [26] = Cell cycle arrest in human CCRF-CEM cells assessed as accumulation at S phase at 4.6 uM after 24 hrs by propidium iodide staining-based flow cytometric method (reference value: 50.33%); format: functional
SMILES,IC50 [1] [µM],IC50 [2] [µM],IC50 [3] [µM],selectivity ratio [4],IC50 [6] [µM],IC50 at 72 h [8] [µM],IC50 [15] [µM],IC50 [16] [µM],IC50 [19] [µM],selectivity ratio [20],IC50 at 72 h [22] [µM],IC50 [24] [µM],also measured
CC1(C)CC[C@]23CC[C@]4(C)[C@H](CC[C@@H]5[C@@]6(C)CC(N)[C@H](O)C(C)(C)[C@@H]6CC[C@]54C)[C@H]2[C@H]1OC3 (stereo partly specified),3.9,6.2,4.8,1.4,4.6 to 5,6.3,4.5,4.9,6.2,1.4,7.1,5.9,Activity [5]: 11.5%; Activity [7]: 1.44%; Activity [9]: 2.23%; Activity [10]: 2.79%; Activity [11]: 28.9%; Activity [12]: 0.49%; Activity [13]: 16.2%; Activity [14]: 7.1%; Activity [17]: 40.7%; Activity [18]: 42.98%; Activity [21]: 54.9%; Activity [23]: 53.53%; Activity [25]: 1.88%; Activity [26]: 47.8%
CC1(C)CC[C@]23CC[C@]4(C)[C@H](CC[C@@H]5[C@@]6(C)C=C(O)C(=O)C(C)(C)[C@@H]6CC[C@]54C)[C@H]2[C@H]1OC3,45.3,> 50,33.4,> 2.9,13 to 13.1,25.4,16.9,41.6,45.8,> 2.9,> 50,> 50,
CC(C)[C@@H]1CC[C@]2(C(=O)O)CC[C@]3(C)[C@H](CC[C@@H]4[C@@]5(C)C=C(NC6=C[C@]7(C)[C@H]8CC[C@@H]9[C@H]%10[C@H](C(C)C)CC[C@]%10(C(=O)O)CC[C@@]9(C)[C@]8(C)CC[C@H]7C(C)(C)C6=O)C(=O)C(C)(C)[C@@H]5CC[C@]43C)[C@@H]12,20.1,> 50,> 50,> 1.9,26.6 to 27,> 50,> 50,> 50,> 50,> 1.9,> 50,33.9,
CC(C)[C@@H]1CC[C@]2(C(=O)O)CC[C@]3(C)[C@H](CC[C@@H]4[C@@]5(C)CC([N+](=O)[O-])=C(O)C(C)(C)[C@@H]5CC[C@]43C)[C@@H]12,20.6,31.3,> 50,> 1.6,31.8 to 32,> 50,10.1,> 50,> 50,> 1.6,> 50,36.1,
CC(C)[C@@H]1CC[C@]2(C(=O)O)CC[C@]3(C)[C@H](CC[C@@H]4[C@@]5(C)C=C(N)C(=O)C(C)(C)[C@@H]5CC[C@]43C)[C@@H]12,20.1,> 50,> 50,> 1.9,26.6 to 27,> 50,> 50,> 50,> 50,> 1.9,> 50,33.9,
CC(=O)NC1=C[C@]2(C)[C@H]3CC[C@@H]4[C@H]5[C@H]6OC[C@@]5(CCC6(C)C)CC[C@@]4(C)[C@]3(C)CC[C@H]2C(C)(C)C1=O,30.5,> 50,> 50,> 1.7,29.9 to 30,> 50,37.9,> 50,> 50,> 1.7,> 50,35.3,
